# This is a sample that favours compounds with a hit; in the whole collection about 3.1% have one here.
# OX1R antag-1: antagonists of human orexin 1 receptor (OX1R); Orexin/Hypocretin receptor type 1 (Homo sapiens), O43613; OX1R-expressing cells, FRET antagonist read-out; inhibition, % at 6.6 µM; actives 1.8% (n = 330,000); AID 485270, 2010; in the data active = inhibition mostly above about 38%, no sharp cut-off; inactive = mostly below about 40%
# OX1R antag-2: OX1R (HCRTR1) antagonists, primary screen, fluorescence, CHO/OX1R cells, Fluo-8 calcium, orexin A; inhibition, % at 5 µM; actives 0.43% (n = 330,000); Fluo-8 calcium fluorescence; Orexin/Hypocretin receptor type 1 (Homo sapiens), O43613;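 active = inhibition above its plate's threshold, mean inhibition of all tested compounds on the plate plus 3 SD, cut at about 37% in these data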
# GalR3 antagonist: GalR3 antagonists in HEK293 cells, primary screen, cell-based, fluorescence readout; HEK293 GalR3-CNG cAMP membrane potential fluorescence; galR3 body fused to GalR1 C-terminus; inhibition, % at 3 µM; actives 0.44% (n = 360,000);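 active = inhibition above the screen-wide average plus 3 SD, cut at about 13% in these data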;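 note: forskolin and galanin both at EC90 stimulate the cells; cAMP rise reported by CNG channel membrane potential dye signal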
# Target sequence (O60755 1-299 limits assumed): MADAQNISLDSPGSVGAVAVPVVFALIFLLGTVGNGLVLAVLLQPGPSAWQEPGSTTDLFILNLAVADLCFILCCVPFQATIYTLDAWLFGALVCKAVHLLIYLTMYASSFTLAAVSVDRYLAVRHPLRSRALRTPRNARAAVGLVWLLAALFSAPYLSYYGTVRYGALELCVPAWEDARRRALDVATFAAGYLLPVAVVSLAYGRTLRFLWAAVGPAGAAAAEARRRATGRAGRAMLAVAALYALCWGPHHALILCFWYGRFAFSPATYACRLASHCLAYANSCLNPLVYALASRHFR
# GPR7 antagonist: GPR7 receptor antagonists, primary screen, cell-based, fluorescence, single concentration; GPR7-expressing cells, fluorescence antagonist assay; inhibition, % at 4.4 µM; actives 1.1% (n = 290,000); AID 1861, 2009; in the data active = inhibition above about 16%, passing the limit was not always enough;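 note: cells stimulated with the agonist NPW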
# Target sequence (P48145 whole entry, looked up): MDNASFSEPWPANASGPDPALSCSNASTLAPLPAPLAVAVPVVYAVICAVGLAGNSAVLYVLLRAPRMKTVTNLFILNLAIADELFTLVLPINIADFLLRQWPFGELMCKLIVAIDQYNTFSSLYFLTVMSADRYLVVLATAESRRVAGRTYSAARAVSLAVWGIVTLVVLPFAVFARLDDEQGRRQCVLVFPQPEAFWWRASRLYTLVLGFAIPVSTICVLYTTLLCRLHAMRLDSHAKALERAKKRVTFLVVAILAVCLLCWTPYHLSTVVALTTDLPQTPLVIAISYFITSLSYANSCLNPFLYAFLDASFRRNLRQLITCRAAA
# CHO parental Ca: ATP-evoked calcium signal inhibitors, parental CHO, primary screen, counter-screen for OX1R antagonist project, cell-based, fluorescence, Fluo-8 calcium dye | actives 0.63% (n = 330,000) | inhibition, % at 5.6 µM | AID 463079, 2010 | parental CHO-K1, ATP-induced calcium, Fluo-8 fluorescence;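 active = inhibition above that plate's mean sample inhibition plus 3 SD, cut at about 26% in these data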
#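 Test system: untransfected parental CHO cell line; also added: ATP stimulus; dosing: 5.6 µM, single dose; signal: calcium-sensitive Fluo-8 fluorescence; measure: percent inhibition of ATP-evoked calcium rise, normalized to controls; benchmarks: low control ATP plus DMSO, high control DMSO only; replication: one well per compound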
# GalR3 antag conf: GalR3 antagonist hit confirmation, cell-based, fluorescence, triplicate. shares compounds with GalR3 antagonist. HEK293 GalR3 CNG cAMP biosensor, membrane potential fluorescence; galR3 fused to GalR1 carboxy tail; challenged with forskolin and galanin at EC90. inhibition, % at 3 µM. actives 59% (n = 1,600). AID 652245, 2013;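 active = inhibition above the primary screen's cutoff, the mean inhibition of all screened compounds plus 3 SD, cut at about 13% in these data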
# CNG parental: nonspecific cAMP agonists in parental HEK-CNG cells, counter-screen for GalR3 antagonist project, cell-based, fluorescence, high throughput. actives 10% (n = 1,600). shares compounds with GalR3 antagonist. activation, % at 3 µM. HEK293-CNG parental cells, cAMP membrane potential fluorescence; normalised: DMSO wells 0%, forskolin wells 100%; in the data active = activation above about 1.3%
# Hits are given with their value; - = inactive; . = not tested or not shown.
SMILES,OX1R antag-1,OX1R antag-2,GalR3 antagonist,GPR7 antagonist,CHO parental Ca,GalR3 antag conf,CNG parental
O=C(CSc1nnc(-c2n[nH]c3ccccc23)n1-c1ccccc1)Nc1cccc(Cl)c1,-,-,21,-,-,14,-
Cc1ccc2c(c1)C(=O)C(=O)N2CC(=O)Nc1ccccc1NC(=O)c1ccccn1,-,-,20,-,-,-,-
O=C(N/N=C/c1cc(Cl)cc([N+](=O)[O-])c1O)C1CC1,-,-,-,-,-,.,.
COC(=O)c1ccccc1Oc1ccc(NC(=O)CCCl)cc1,-,-,-,-,-,.,.
CCCc1cc(-c2[nH]ncc2-c2ccc(C(=O)OCC)o2)c(O)cc1O,-,-,31,-,-,17,-
CC(=O)N/C(=C/c1ccc2c(c1)OCO2)C(=O)NC(Cc1ccccc1)C(=O)O (centres undefined),-,-,16,.,-,-,-
CN(C)c1ccc(CNC(=O)CCNS(=O)(=O)c2cc(Br)cnc2N)cc1,-,-,.,-,-,.,.
CCc1nc(C)cn1S(=O)(=O)c1cc(C)c(OC)c(C)c1C,-,-,26,-,31,82,-
CCOC(=O)C1=C(COC(=O)c2cc([N+](=O)[O-])ccc2Cl)NC(=O)NC1C (centres undefined),.,.,-,.,.,.,.
COc1ccc(NS(=O)(=O)c2ccc(NC(=O)c3ccc(CN4CCOCC4)cc3)cc2)cc1,-,-,89,24,-,118,-
COC(=O)COc1cccc(NC(=O)c2cccc(C)c2)c1,-,-,20,-,-,57,-
CCOc1ccccc1Nc1cc2n(c(=O)n1)CCc1cc(OC)c(OC)cc1-2,-,-,53,-,-,67,-
COc1ccc(CC(=O)OCc2cc3ccccc3[nH]c2=O)cc1,-,-,.,-,-,-,-
C/C(=N\N=c1/sc2ccccc2n1C)c1ccc(N2CCOCC2)cc1,-,-,-,-,-,.,.
COc1ccc(OC)c2[nH]c(=O)c(CCNC(=O)COc3ccccc3)cc12,-,-,22,-,-,20,-
CC(C)SCCCOc1ccc(C(C)(C)C)cc1,-,-,.,-,-,-,-
CCOC(=O)/C(C#N)=C/c1cn(CCC(=O)O)nc1-c1ccc(OC)cc1,-,-,14,-,-,-,-
O=C(Nc1cccc(N=Cc2cc(Br)cc(Br)c2O)c1)c1ccco1,-,-,17,-,-,14,-
O=C1CN(C(=O)c2cccc([N+](=O)[O-])c2)CC(=O)N1,-,-,-,-,-,.,.
CCc1ccc(NC(=O)CC2C(=O)N(c3ccc(C)cc3)C(=O)N2CCc2ccncc2)cc1 (centres undefined),-,-,-,-,-,.,.
CCN(CC)S(=O)(=O)c1ccc(NC(=O)c2ccc(OCC3CCCO3)cc2)cc1 (centres undefined),-,-,34,.,-,104,-
COCOc1cc(O)c(C(=O)/C=C/c2ccccc2)c(OCOC)c1,-,-,22,.,-,20,-
COCC(C)n1c(-c2ccc3c(c2)NC(=O)CO3)csc1=Nc1ccc(OC(F)F)cc1 (centres undefined),-,-,31,-,-,92,-
Cn1nc(-c2ccc(NCCO)c([N+](=O)[O-])c2)c2ccccc2c1=O,-,-,-,-,-,.,.
CCOC(=O)c1ccc(NC(=O)c2nc[nH]c2C(=O)NC2CCN(C(=O)OC(C)(C)C)CC2)cc1,-,-,17,.,-,-,-
SMILES,OX1R antag-1,OX1R antag-2,GalR3 antagonist,GPR7 antagonist,CHO parental Ca,GalR3 antag conf,CNG parental
CCCCCCn1c(NCC)nc2c1c(=O)n(C)c(=O)n2C,-,-,32,-,-,77,-
CCCCNS(=O)(=O)c1ccc2nc(-c3cccnc3)cc(C(=O)NCCOC)c2c1,-,-,-,-,-,.,.
N#Cc1ccc(COC(=O)c2ccc(N3CCCC3)c([N+](=O)[O-])c2)cc1,-,-,-,-,-,.,.
Cc1cccc(CSC(=N)N)c1,-,-,-,-,-,.,.
O=C(COc1ccc([N+](=O)[O-])cc1)NNC(=O)Nc1cccc(F)c1,-,-,-,-,-,.,.
Cc1cc(C(=O)Nc2ccc(N3CCOCC3)c3nonc23)ccc1[N+](=O)[O-],-,-,-,-,-,.,.
Cc1nn(C)c(C)c1NC(=O)Nc1cccc(C(F)(F)F)c1,-,-,-,-,-,.,.
COc1cc(C2c3c(-c4cc(Cl)c(C)cc4O)n[nH]c3C(=O)N2Cc2cccnc2)ccc1O (centres undefined),-,-,33,-,-,24,-
Fc1ccc(NC(=S)N2CCCN(c3ccc(C(F)(F)F)cn3)CC2)c(F)c1,-,57,110,-,-,107,-
CCc1ccc(CN2C(=O)c3ccccc3C2C(=O)NC(C)CC)cc1 (centres undefined),-,-,-,-,-,.,.
Cc1cccc(C)c1-n1c(SCC(=O)N2CC(=O)Nc3ccccc32)nc2ccccc2c1=O,-,-,-,-,-,.,.
CCN1/C(=C/c2ccc3cc(C)ccc3[n+]2CC)Sc2ccccc21,103,86,38,44,89,45,12
COc1ccccc1CC(=O)N1CCCc2ccccc21,-,-,.,-,-,-,-
CCCCNC(=O)C1CCCN1S(=O)(=O)c1cccc2nsnc12 (centres undefined),-,-,-,-,-,.,.
C[C@H](CO)N1C[C@H](C)[C@@H](CN(C)CC2CCCCC2)Oc2c(NC(=O)Cc3ccccc3)cccc2C1=O,-,-,-,.,-,.,.
Cc1ccc2[nH]cc(CCNC(=O)C3CCCO3)c2c1 (centres undefined),-,-,-,-,-,.,.
O=C(COc1ccccc1)Nc1nc2cc3c(cc2s1)OCCO3,-,-,-,-,-,.,.
Cn1c(=O)c2c(nc(NCC3CCCO3)n2Cc2ccccc2)n(C)c1=O (centres undefined),-,-,.,-,-,-,-
COc1cc(CCCN2C(N)=NC[C@@H]2c2ccccc2)cc(OC)c1OC,-,-,.,.,-,-,-
Oc1cccc(Oc2ncc(C(F)(F)F)cc2Cl)c1,-,-,13,-,-,-,-
COc1ccc(C(=O)NC2CCCN(Cc3ccccc3F)C2)c(OC)c1OC (centres undefined),-,-,16,-,-,-,-
Oc1ccc2ccccc2c1CN1CCCCC1,.,.,14,.,.,17,-
CN(C)C(/C=C/Nc1ccc(C#N)cc1)=C(C#N)C#N,-,-,-,-,-,.,.

# Compound activity from PubChem BioAssay.
